For 13 compounds, MIC results are on record in ChEMBL document CHEMBL1123986, “Oral absorption of cephalosporin antibiotics. 2. Expanded structure-activity relationships of 7-(arylacetamido)-3-substituted cephalosporins” (1988).

Values after ≈ are worked out from the molar mass of the structure shown.

For experiment [1], the system named is Klebsiella pneumoniae. Kind of experiment: Minimum inhibitory concentration against Klebsiella pneumoniae. The class given is functional. The method in brief: (§1)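 Agar dilution MIC in μg/mL. […] Organisms not run are marked not tested.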
Experiment [2] deals with Staphylococcus aureus. Kind of experiment: Minimum inhibitory concentration against Staphylococcus aureus. The class given is functional. Put shortly:
as §1

Experiment [3] deals with Escherichia coli. Kind of experiment: Minimum inhibitory concentration against Escherichia coli. Format: functional. The method in brief: as §1
Experiment [4] concerns Haemophilus influenzae. Kind of experiment: (§2) Minimum inhibitory concentration against Haemophilus influenzae. The class given is functional. The method in brief:
as §1

For experiment [5], the system named is Klebsiella aerogenes. In words: Minimum inhibitory concentration against Enterobacter aerogenes. Format: functional. Put shortly: as §1
Experiment [6] concerns Streptococcus pneumoniae. Kind of experiment: Minimum inhibitory concentration against Streptococcus pneumoniae. Format: functional. The method in brief:
as §1

For experiment [7], the system named is Streptococcus pyogenes. In words: Minimum inhibitory concentration against Streptococcus pyogenes. The class given is functional. Put shortly:
as §1

Experiment [8] concerns Salmonella typhi. In words: Minimum inhibitory concentration against Salmonella typhi. Format: functional, Salmonella enterica subsp. enterica serovar Typhi. Conditions: Salmonella enterica.
Experiment [9] concerns Haemophilus influenzae. The description is as §2. Format: functional. The method in brief:
as §1
This is another data set of the same source.

For `O=C(Cc1noc(C(Cl)(Cl)Cl)n1)N[C@@H]1C(=O)N2C(C(=O)O)=CCS[C@H]12`, the MIC in experiment [1] amounted to 32 µg/mL (≈ 74.8 µM); in experiment [2] it was 2 µg/mL (≈ 4.68 µM); in experiment [3], 32 µg/mL (≈ 74.8 µM); in experiment [4] it was 16 µg/mL (≈ 37.4 µM); in experiment [5] it was 128 µg/mL (≈ 299 µM); in experiment [6], 2 µg/mL (≈ 4.68 µM). Besides, the MIC in experiment [7] came out at 2 µg/mL (≈ 4.68 µM); in experiment [8], 16 µg/mL (≈ 37.4 µM); in [9], 32 µg/mL (≈ 74.8 µM).
For the compound `O=C(Cc1ccc(F)cc1)N[C@@H]1C(=O)N2C(C(=O)O)=C(Cl)CS[C@H]12`, the MIC in experiment [1] was 32 µg/mL (≈ 86.3 µM); in experiment [2] it was 0.5 µg/mL (≈ 1.35 µM); in [3], 32 µg/mL (≈ 86.3 µM); in [4], 1 µg/mL (≈ 2.7 µM); in [5], greater than 128 µg/mL; in [6], 0.125 µg/mL (≈ 0.337 µM). For the same compound, the MIC worked out at 0.06 µg/mL (≈ 0.162 µM) in experiment [7], 16 µg/mL (≈ 43.2 µM) in [8] and 4 µg/mL (≈ 10.8 µM) in experiment [9].
On to `Nc1ccc(CC(=O)N[C@@H]2C(=O)N3C(C(=O)O)=C(Cl)CS[C@H]23)cc1`, for which the MIC in [1] turned out to be 2 µg/mL (≈ 5.44 µM); in [2], 0.5 µg/mL (≈ 1.36 µM); in experiment [3] it was 16 µg/mL (≈ 43.5 µM); in experiment [4], 0.5 µg/mL (≈ 1.36 µM); in [5], 128 µg/mL (≈ 348 µM); in experiment [6] it was 0.125 µg/mL (≈ 0.34 µM). Further, the MIC in experiment [7] amounted to 0.06 µg/mL (≈ 0.163 µM); in [8] it was 2 µg/mL (≈ 5.44 µM); in experiment [9], 1 µg/mL (≈ 2.72 µM).
`O=C(COc1ccc(Cl)cc1)N[C@@H]1C(=O)N2C(C(=O)O)=C(Cl)CS[C@H]12`: the MIC is greater than 128 µg/mL in [1]; 0.125 µg/mL (≈ 0.31 µM) in experiment [2]; greater than 128 µg/mL in experiment [3]; 1 µg/mL (≈ 2.48 µM) in [4]; greater than 128 µg/mL in experiment [5]; 0.03 µg/mL (≈ 0.0744 µM) in experiment [6]. In addition, the figures for the MIC in [7], in [8] and in [9] were 0.03 µg/mL (≈ 0.0744 µM), greater than 128 µg/mL and 1 µg/mL (≈ 2.48 µM), respectively.
On to `COc1ccc(OCC(=O)N[C@@H]2C(=O)N3C(C(=O)O)=C(Cl)CS[C@H]23)cc1`, for which the MIC in [1] is greater than 128 µg/mL; in experiment [2], 0.25 µg/mL (≈ 0.627 µM); in [3], greater than 128 µg/mL; in [4] it was 2 µg/mL (≈ 5.01 µM); in experiment [5], greater than 128 µg/mL; in [6], 0.125 µg/mL (≈ 0.313 µM). Moreover, the figures for the MIC in experiment [7], in experiment [8] and in experiment [9] were 0.06 µg/mL (≈ 0.15 µM), greater than 128 µg/mL and 2 µg/mL (≈ 5.01 µM), respectively.
For the compound `O=C(CSc1nc[nH]n1)N[C@@H]1C(=O)N2C(C(=O)O)=C(Cl)CS[C@H]12`, the MIC was 16 µg/mL (≈ 42.6 µM) in experiment [1]; 4 µg/mL (≈ 10.6 µM) in experiment [2]; 16 µg/mL (≈ 42.6 µM) in [3]; 4 µg/mL (≈ 10.6 µM) in [4]; greater than 128 µg/mL in [5]; 2 µg/mL (≈ 5.32 µM) in experiment [6]. Moreover, the results for the MIC in [7], in [8] and in experiment [9] were 0.5 µg/mL (≈ 1.33 µM), 16 µg/mL (≈ 42.6 µM) and 4 µg/mL (≈ 10.6 µM), respectively.
On to `COc1ccccc1CC(=O)N[C@@H]1C(=O)N2C(C(=O)O)=C(Cl)CS[C@H]12`, for which the MIC in experiment [1] was greater than 128 µg/mL; in experiment [2], 1 µg/mL (≈ 2.61 µM); in experiment [3], greater than 128 µg/mL; in experiment [4], 1 µg/mL (≈ 2.61 µM); in experiment [5], greater than 128 µg/mL; in experiment [6], 1 µg/mL (≈ 2.61 µM). In addition, the MIC in [7] was 1 µg/mL (≈ 2.61 µM); in experiment [8], greater than 128 µg/mL; in [9] it was 2 µg/mL (≈ 5.22 µM).
For `O=C(Cc1ccc(Cl)cc1)N[C@@H]1C(=O)N2C(C(=O)O)=C(Cl)CS[C@H]12`, the MIC in experiment [1] is 128 µg/mL (≈ 331 µM); in [2] it was 0.25 µg/mL (≈ 0.646 µM); in experiment [3], 64 µg/mL (≈ 165 µM); in experiment [4], 0.5 µg/mL (≈ 1.29 µM); in experiment [5], greater than 128 µg/mL; in experiment [6], 0.125 µg/mL (≈ 0.323 µM). Further, the MIC in experiment [7] turned out to be 0.06 µg/mL (≈ 0.155 µM); in [8], 64 µg/mL (≈ 165 µM); in experiment [9], 1 µg/mL (≈ 2.58 µM).
With `Cc1nc(CC(=O)N[C@@H]2C(=O)N3C(C(=O)O)=C(Cl)CS[C@H]23)c(-c2ccccc2)s1`, the MIC in [1] was greater than 128 µg/mL; in [2] it was 0.125 µg/mL (≈ 0.278 µM); in experiment [3], greater than 128 µg/mL; in experiment [4] it was 32 µg/mL (≈ 71.1 µM); in experiment [5], greater than 128 µg/mL; in experiment [6] it was 0.06 µg/mL (≈ 0.133 µM). For the same compound, the MIC was 0.015 µg/mL (≈ 0.0333 µM) in [7], greater than 128 µg/mL in experiment [8] and 32 µg/mL (≈ 71.1 µM) in experiment [9].
With `O=C(Cc1csc2ccc(Cl)cc12)N[C@@H]1C(=O)N2C(C(=O)O)=CCS[C@H]12`, the MIC in [1] was 128 µg/mL (≈ 313 µM); in experiment [2] it was 0.125 µg/mL (≈ 0.306 µM); in experiment [3] it was 128 µg/mL (≈ 313 µM); in experiment [7], 0.03 µg/mL (≈ 0.0734 µM); in experiment [8], greater than 128 µg/mL.
For `O=C(Cc1noc(C(Cl)(Cl)Cl)n1)N[C@@H]1C(=O)N2C(C(=O)O)=C(Cl)CS[C@H]12`, the MIC in experiment [1] is 16 µg/mL (≈ 34.6 µM); in experiment [2], 2 µg/mL (≈ 4.33 µM); in experiment [3] it was 64 µg/mL (≈ 138 µM); in experiment [4], 4 µg/mL (≈ 8.66 µM); in experiment [5], greater than 128 µg/mL; in experiment [6] it was 0.5 µg/mL (≈ 1.08 µM). Further, the MIC in experiment [7] came to 0.25 µg/mL (≈ 0.541 µM); in experiment [8], 16 µg/mL (≈ 34.6 µM); in experiment [9], 4 µg/mL (≈ 8.66 µM).
In the case of `COc1ccc(CC(=O)N[C@@H]2C(=O)N3C(C(=O)O)=C(Cl)CS[C@H]23)cc1OC`, the MIC was 128 µg/mL (≈ 310 µM) in experiment [1]; 0.25 µg/mL (≈ 0.606 µM) in experiment [2]; 128 µg/mL (≈ 310 µM) in experiment [3]; 0.5 µg/mL (≈ 1.21 µM) in [4]; greater than 128 µg/mL in [5]; 0.06 µg/mL (≈ 0.145 µM) in experiment [6]. For the same compound, the MIC in experiment [7] was 0.3 µg/mL (≈ 0.727 µM); in [8], 128 µg/mL (≈ 310 µM); in experiment [9] it was 1 µg/mL (≈ 2.42 µM).
For the compound `O=Cc1ccc(OCC(=O)N[C@@H]2C(=O)N3C(C(=O)O)=C(Cl)CS[C@H]23)cc1`, the MIC in [1] is greater than 128 µg/mL; in experiment [2] it was 0.25 µg/mL (≈ 0.63 µM); in experiment [3], greater than 128 µg/mL; in [4] it was 1 µg/mL (≈ 2.52 µM); in experiment [5], greater than 128 µg/mL; in experiment [6], 0.03 µg/mL (≈ 0.0756 µM). Further, the MIC in experiment [7] is 0.015 µg/mL (≈ 0.0378 µM); in [8] it was greater than 128 µg/mL; in experiment [9] it was 2 µg/mL (≈ 5.04 µM).
